ChEMBL document CHEMBL1154089, “Novel N-(3-carboxyl-9-benzyl-beta-carboline-1-yl)ethylamino acids: synthesis, anti-tumor evaluation, intercalating determination, 3D QSAR analysis and docking investigation” (Eur J Med Chem, 2009)

Experiments:
CCRF S-180 [1] = assay: Antitumor activity against mouse S180 cells xenografted in ICR mouse assessed as inhibition of tumor growth at 89 umol/kg, ip administered 24 hrs after tumor implantation once daily for 7 consecutive days measured after 24 hrs last post dose; type: functional; details: CCRF S-180, ip
How it was run: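 S180 solid tumors in male ICR mice (10–12 weeks), 1 × 10^7 cells s.c. at the right armpit. Mice randomized at 24 h, n = 12 per group, and dosed i.p. daily in 0.2 ml 0.9% saline for 7 days. Tumors weighed 24 h after the final dose. Inhibition (%) = [(A − B)/A] × 100, where A is the mean tumor weight of saline controls and B is the mean of the treated group.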

CCRF S-180 [2] = assay: Antitumor activity against mouse S180 cells xenografted in ICR mouse assessed as decrease in tumor weight at 89 umol/kg, ip administered 24 hrs after tumor implantation once daily for 7 consecutive days measured after 24 hrs last post dose; type: functional
How it was run: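 Male ICR mice, 10–12 weeks old. Solid tumors from 1 × 10^7 viable S180 ascites cells in 0.2 ml 0.9% saline, injected s.c. at the right armpit. Random allocation at 24 h, 12 per group. Dosed i.p. daily in 0.2 ml 0.9% saline for 7 days. Saline-only negative control; cytarabine 89 µmol/kg positive control. Tumors excised and weighed 24 h after the last dose. ANOVA used for statistics.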

Mus musculus [3] = assay: Toxicity in ICR mouse assessed as tetanus at > 500 mg/kg, ip after 7 days; type: organism-based; parameters: dose 500 mg/kg, route intraperitoneal; details: in vivo, 168 h
How it was run: (§1)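 Mice fasted overnight with free access to water, then given a single i.p. injection of 150, 300 or 500 mg/kg in 0.2 ml of 0.9% saline. Groups of 12 (six male, six female). Animals were watched continuously for up to 7 days for abnormal behaviour (tremor, twitch, jumping, tetanus, supination) or death. They were sacrificed on day 7, and heart, liver and kidneys were checked macroscopically. LD50 was estimated graphically.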

Mus musculus [4] = assay: Toxicity in ICR mouse assessed as jumping at > 500 mg/kg, ip after 7 days; type: organism-based; parameters: dose 500 mg/kg, route intraperitoneal; details: in vivo, 168 h; how it was run: as §1
Mus musculus [5] = assay: Toxicity in ICR mouse assessed as supination at > 500 mg/kg, ip after 7 days; type: organism-based; parameters: dose 500 mg/kg, route intraperitoneal; details: in vivo, 168 h; how it was run: as §1
Mus musculus [6] = assay: Toxicity in ICR mouse assessed as twitch at > 500 mg/kg, ip after 7 days; type: organism-based; parameters: dose 500 mg/kg, route intraperitoneal; details: in vivo, 168 h; how it was run: as §1
HL-60 = assay: Cytotoxicity against human HL60 cells after 48 hrs by MTT assay; type: functional, cell-based; details: HL-60, 48 h
How it was run: (§2)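 Cells grown in DMEM or RPMI-1640 with 10% FBS plus penicillin/streptomycin. Seeded at 5 × 10^4 cells/ml and given 4 h at 37 °C in 5% CO2 before the medium was replaced with compound (0.1–400 µM, DMSO vehicle; vehicle control 1% DMSO). After 48 h, MTT added (final 0.5 mg/ml) for 4 h. Formazan dissolved in DMSO and read at 570 nm. IC50 is the concentration giving 50% growth inhibition.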

Mus musculus [7] = assay: Toxicity in ICR mouse assessed as death at > 500 mg/kg, ip after 7 days; type: organism-based; parameters: dose 500 mg/kg, route intraperitoneal; details: in vivo, 168 h; how it was run: as §1
Mus musculus [8] = assay: Toxicity in mouse S180 cells xenografted in ICR mouse assessed as increase in body weight at 89 umol/kg, ip administered 24 hrs after tumor implantation once daily for 7 consecutive days measured after 24 hrs last post dose; type: organism-based, CCRF S-180; details: in vivo
How it was run: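 S180-bearing male ICR mice, n = 12 per group, given 89 µmol/kg i.p. daily in 0.2 ml 0.9% saline for 7 days, starting 24 h after s.c. implantation. Animals weighed daily. Result expressed as body-weight increase from the start of treatment, in g, mean ± SD.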

HepG2 = assay: Cytotoxicity against human HepG2 cells after 48 hrs by MTT assay; type: functional, cell-based; details: HepG2, 48 h; how it was run: as §2
[9] = Cytotoxicity against human H1299 cells after 48 hrs by MTT assay; type: functional, cell-based; details: NCI-H1299, 48 h; how it was run: as §2
Mus musculus [10] = assay: Toxicity in ICR mouse assessed as kidneys necropsy at > 500 mg/kg, ip after 7 days; type: organism-based, Kidney; parameters: dose 500 mg/kg, route intraperitoneal; details: in vivo, 168 h; how it was run: as §1
Mus musculus [11] = assay: Toxicity in ICR mouse assessed as tremor at > 500 mg/kg, ip after 7 days; type: organism-based; parameters: dose 500 mg/kg, route intraperitoneal; details: in vivo, 168 h; how it was run: as §1
Mus musculus [12] = assay: Toxicity in ICR mouse assessed as liver necropsy at > 500 mg/kg, ip after 7 days; type: organism-based; parameters: dose 500 mg/kg, route intraperitoneal; details: in vivo, 168 h; how it was run: as §1
[13] = Cytotoxicity against human MES-SA cells after 48 hrs by MTT assay; type: functional, cell-based; how it was run: as §2
Mus musculus [14] = assay: Toxicity in ICR mouse assessed as heart necropsy at > 500 mg/kg, ip after 7 days; type: organism-based; parameters: dose 500 mg/kg, route intraperitoneal; details: in vivo, 168 h; how it was run: as §1
HeLa = assay: Cytotoxicity against human HeLa cells after 48 hrs by MTT assay; type: functional, cell-based; how it was run: as §2
Mus musculus [15] = assay: Toxicity in mouse S180 cells xenografted in ICR mouse assessed as spleen index at 89 umol/kg, ip administered 24 hrs after tumor implantation once daily for 7 consecutive days measured after 24 hrs last post dose; type: organism-based, CCRF S-180; details: in vivo
How it was run: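 S180-bearing male ICR mice (n = 12) received 89 µmol/kg i.p. daily in 0.2 ml saline for 7 days. Killed under ether 24 h after the last dose; spleens excised and weighed. Spleen index given as mean ± SD, […] body weight.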

| SMILES | inhibition in vivo at 89 µmol/kg (CCRF S-180 [1]) | Activity (CCRF S-180 [2]) | Activity (Mus musculus [3]) | Activity (Mus musculus [4]) | Activity (Mus musculus [5]) | Activity (Mus musculus [6]) | IC50 (HL-60) | Activity (Mus musculus [7]) | Activity (Mus musculus [8]) | IC50 (HepG2) | IC50 [9] | Activity (Mus musculus [10]) | Activity (Mus musculus [11]) | Activity (Mus musculus [12]) | IC50 [13] | Activity (Mus musculus [14]) | IC50 (HeLa) | Activity (Mus musculus [15]) |
| --- | --- | --- | --- | --- | --- | --- | --- | --- | --- | --- | --- | --- | --- | --- | --- | --- | --- | --- |
| Nc1ccn([C@@H]2O[C@H](CO)[C@@H](O)[C@@H]2O)c(=O)n1 [CYTARABINE] | 54.8% | 0.74 g |  |  |  |  |  |  |  |  |  |  |  |  |  |  |  |  |
| N=C(N)NCCC[C@H](NCCc1nc(C(=O)O)cc2c3ccccc3n(Cc3ccccc3)c12)C(=O)O | 37.7% | 1.03 g | Non-toxic | Non-toxic | Non-toxic | Non-toxic | 40.9 µM | Non-toxic | 11.19 g | 161 µM | 86.4 µM | Non-toxic | Non-toxic | Non-toxic | 68.2 µM | Non-toxic | 259 µM | 12.7 mg/g |
| O=C(O)c1cc2c3ccccc3n(Cc3ccccc3)c2c(CCN2C(=O)CCC2C(=O)O)n1 (stereo not given) | 43% | 0.94 g |  |  |  |  | 112 µM |  | 12.24 g | > 400 µM | 97.6 µM |  |  |  | 45.9 µM |  | > 400 µM | 12.2 mg/g |
| CC(C)C[C@H](NCCc1nc(C(=O)O)cc2c3ccccc3n(Cc3ccccc3)c12)C(=O)O | 8.7% | 1.51 g |  |  |  |  | 45.2 µM |  | 9.04 g | 176 µM | 69.9 µM |  |  |  | 71.2 µM |  | 189 µM | 10.9 mg/g |
| O=C(O)c1cc2c3ccccc3n(Cc3ccccc3)c2c(CCN2CCC[C@H]2C(=O)O)n1 | 7.2% | 1.53 g |  |  |  |  | 28.4 µM |  | 12.07 g | 107 µM | 75.5 µM |  |  |  | 55.2 µM |  | 161 µM | 12.1 mg/g |
| O=C(O)c1cc2c3ccccc3n(Cc3ccccc3)c2c(CCN[C@@H](Cc2ccc(O)cc2)C(=O)O)n1 | 48.6% | 0.85 g | Non-toxic | Non-toxic | Non-toxic | Non-toxic | 24 µM | Non-toxic | 13.62 g | 127 µM | 72.5 µM | Non-toxic | Non-toxic | Non-toxic | 59.3 µM | Non-toxic | 209 µM | 13.6 mg/g |
| O=C(O)c1cc2c3ccccc3n(Cc3ccccc3)c2c(CCN[C@@H](Cc2c[nH]c3ccccc23)C(=O)O)n1 | 47.2% | 0.85 g |  |  |  |  | 102 µM |  | 11.67 g | 107 µM | 57.3 µM |  |  |  | 11.7 µM |  | 393 µM | 11.7 mg/g |
| CSCC[C@H](NCCc1nc(C(=O)O)cc2c3ccccc3n(Cc3ccccc3)c12)C(=O)O | 1.5% | 1.63 g |  |  |  |  | 182 µM |  | 9.12 g | 108 µM | 100 µM |  |  |  | 86.4 µM |  | 26.5 µM | 11.8 mg/g |
| C[C@@H](O)[C@H](NCCc1nc(C(=O)O)cc2c3ccccc3n(Cc3ccccc3)c12)C(=O)O | -29.1% | 2.12 g | Non-toxic | Non-toxic | Non-toxic | Non-toxic | 50.4 µM | Non-toxic | 11.37 g | > 400 µM | 86.4 µM | Non-toxic | Non-toxic | Non-toxic | 218 µM | Non-toxic | 221 µM | 11.4 mg/g |
| O=C(O)c1cc2c3ccccc3n(Cc3ccccc3)c2c(CCN[C@@H](Cc2ccccc2)C(=O)O)n1 | 5.2% | 1.56 g | Non-toxic | Non-toxic | Non-toxic | Non-toxic | 31.8 µM | Non-toxic | 9.74 g | 114 µM | 59.3 µM | Non-toxic | Non-toxic | Non-toxic | 11 µM | Non-toxic | 51.7 µM | 14.4 mg/g |
| O=C(O)C[C@H](NCCc1nc(C(=O)O)cc2c3ccccc3n(Cc3ccccc3)c12)C(=O)O | 34.7% | 1.08 g | Non-toxic | Non-toxic | Non-toxic | Non-toxic | 43.2 µM | Non-toxic | 10.11 g | 114 µM | 69 µM | Non-toxic | Non-toxic | Non-toxic | 13 µM | Non-toxic | 99.3 µM | 13 mg/g |
| O=C(O)c1cc2c3ccccc3n(Cc3ccccc3)c2c(CCN[C@@H](CO)C(=O)O)n1 | 35.3% | 1.07 g |  |  |  |  | 23.5 µM |  | 11.46 g | 174 µM | 83.8 µM |  |  |  | 136 µM |  | 210 µM | 10.5 mg/g |
| O=C(O)c1cc2c3ccccc3n(Cc3ccccc3)c2c(CCN[C@@H](Cc2c[nH]cn2)C(=O)O)n1 | 9.7% | 1.49 g |  |  |  |  | 160 µM |  | 11.87 g | 70.7 µM | 20 µM |  |  |  | 14.5 µM |  | 136 µM | 11.9 mg/g |
| O=C(O)CNCCc1nc(C(=O)O)cc2c3ccccc3n(Cc3ccccc3)c12 | 11% | 1.47 g | Non-toxic | Non-toxic | Non-toxic | Non-toxic | > 400 µM | Non-toxic | 11.34 g | > 400 µM | 75.6 µM | Non-toxic | Non-toxic | Non-toxic | 178 µM | Non-toxic | > 400 µM | 13.1 mg/g |
| CC(C)[C@@H](NCCc1nc(C(=O)O)cc2c3ccccc3n(Cc3ccccc3)c12)C(=O)O | 53.8% | 0.76 g |  |  |  |  | > 400 µM |  | 10.23 g | > 400 µM | 199 µM |  |  |  | 175 µM |  | 290 µM | 10.2 mg/g |
| CC[C@H](C)[C@H](NCCc1nc(C(=O)O)cc2c3ccccc3n(Cc3ccccc3)c12)C(=O)O | 1.6% | 1.62 g | Non-toxic | Non-toxic | Non-toxic | Non-toxic | 33.2 µM | Non-toxic | 13.56 g | 254 µM | 69 µM | Non-toxic | Non-toxic | Non-toxic | 181 µM | Non-toxic | 200 µM | 13.6 mg/g |
